In ChEMBL document CHEMBL3525986, “Nicotinamide N-oxidation by CYP2E1 in human liver microsomes” (Drug Metab Dispos, 2013):

Tests used:
Assay type in all cases: ADME
Cytochrome P450 2E1 [1] = molecular target: T1, Cytochrome P450 2E1 (Homo sapiens, UniProt P05181); experiment: Drug metabolism in human liver microsomes assessed as CYP2E1-mediated nicotinamide N-oxide formation preincubated for 5 mins at 45 degC after 30 mins by HPLC analysis in absence of NADPH; details: 0.5 h
Method in brief: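 Before assay, HLM were heated 5 min at 45°C with or without NADPH. Incubation then ran with 2 mM NAM for 30 min in pH 7.4 phosphate buffer. NAM N-oxide was quantified by HILIC HPLC (UV 254 nm) from a standard curve. Triplicate determinations, t-test.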

Cytochrome P450 2E1 [2] = molecular target: T1, Cytochrome P450 2E1; experiment: Drug metabolism in insect microsomes assessed as CYP2E1 (unknown origin)-mediated nicotinamide N-oxide formation after 30 mins by HPLC analysis; details: 0.5 h
Method in brief: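 Insect cell microsomes overexpressing CYP2E1 were diluted 4-fold with control insect microsomes. Otherwise run as for HLM: pH 7.4 phosphate, 1mM NADPH, 37°C, 30 min, across a range of NAM concentrations. Methanol stop, HILIC HPLC with UV at 254 nm. Triplicates.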

Cytochrome P450 2E1 [3] = molecular target: T1, Cytochrome P450 2E1; experiment: Drug metabolism in human liver microsomes assessed as antibody-mediated reduction in CYP2E1-mediated nicotinamide N-oxide formation at 2 mM by HPLC analysis relative to control; set-up: scale not given: the % may be the effect or the level left; details: 2000 µM
Method in brief: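 HLM (1 mg/ml, pH 7.4 phosphate, 1mM NADPH) were preincubated 5 min at 37°C with 15 microgram anti-CYP2E1 or control mouse antibody. Control antibody was dialysed against Tris to remove azide. Then 2 mM NAM was added for 30 min. HPLC-UV 254 nm quantitation was expressed against the control antibody. Triplicates.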

Cytochrome P450 2E1 [4] = molecular target: T1, Cytochrome P450 2E1; experiment: Drug metabolism in human liver microsomes assessed as diethyldithiocarbamate-mediated reduction of CYP2E1-mediated nicotinamide N-oxide formation at 2 mM by HPLC analysis relative to control; details: 2000 µM
Method in brief: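 Microsomes (1 mg/ml HLM, 1mM NADPH, pH 7.4) were preincubated 30 min with 100 μM diethyldithiocarbamate (final 0.1% methanol). Then 2 mM NAM was added for 30 min at 37°C. N-oxide was quantified by HILIC HPLC at 254 nm versus control. Triplicate means, t-test.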

Cytochrome P450 2A6 = molecular target: T2, Cytochrome P450 2A6 (Homo sapiens, UniProt P11509); experiment: Drug metabolism in human liver microsomes assessed as CYP2A6-mediated nicotinamide N-oxide formation by HPLC analysis
T2 sequence (P11509 whole entry): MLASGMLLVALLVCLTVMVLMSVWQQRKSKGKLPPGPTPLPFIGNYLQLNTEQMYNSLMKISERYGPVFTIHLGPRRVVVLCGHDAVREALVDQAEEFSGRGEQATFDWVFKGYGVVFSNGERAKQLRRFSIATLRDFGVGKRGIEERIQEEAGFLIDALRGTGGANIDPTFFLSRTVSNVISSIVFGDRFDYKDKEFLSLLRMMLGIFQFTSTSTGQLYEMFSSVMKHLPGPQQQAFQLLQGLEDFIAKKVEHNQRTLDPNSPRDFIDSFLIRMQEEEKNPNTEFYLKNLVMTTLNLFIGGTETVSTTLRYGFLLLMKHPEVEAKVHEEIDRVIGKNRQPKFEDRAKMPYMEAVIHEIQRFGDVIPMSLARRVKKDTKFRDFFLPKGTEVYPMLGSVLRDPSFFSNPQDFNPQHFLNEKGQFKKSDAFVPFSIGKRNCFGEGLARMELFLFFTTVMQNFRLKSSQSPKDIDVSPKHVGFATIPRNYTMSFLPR

Cytochrome P450 2E1 [5] = molecular target: T1, Cytochrome P450 2E1; experiment: Drug metabolism in human liver microsomes assessed as CYP2E1-mediated nicotinamide N-oxide formation at 3 mM after 30 mins by HPLC analysis; details: 0.5 h, 3000 µM
Method in brief: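 Pooled human liver microsomes at 1 mg/ml in 0.1 M NaH2PO4, pH 7.4, with 1mM NADPH were preincubated 2 min at 37°C. NAM was added at varied concentrations and run 30 min, then stopped with ice-cold methanol. N-oxide was measured by HILIC HPLC with UV at 254 nm against a standard curve. Km and Vmax came from a Michaelis-Menten nonlinear fit. Triplicates.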

[6] = molecular target: T3, Flavin-containing monooxygenase 3 (Homo sapiens, UniProt P31513); experiment: Drug metabolism in insect microsomes assessed as FMO3 (unknown origin)-mediated nicotinamide N-oxide formation after 30 mins by HPLC analysis; details: 0.5 h
T3 sequence (P31513 whole entry): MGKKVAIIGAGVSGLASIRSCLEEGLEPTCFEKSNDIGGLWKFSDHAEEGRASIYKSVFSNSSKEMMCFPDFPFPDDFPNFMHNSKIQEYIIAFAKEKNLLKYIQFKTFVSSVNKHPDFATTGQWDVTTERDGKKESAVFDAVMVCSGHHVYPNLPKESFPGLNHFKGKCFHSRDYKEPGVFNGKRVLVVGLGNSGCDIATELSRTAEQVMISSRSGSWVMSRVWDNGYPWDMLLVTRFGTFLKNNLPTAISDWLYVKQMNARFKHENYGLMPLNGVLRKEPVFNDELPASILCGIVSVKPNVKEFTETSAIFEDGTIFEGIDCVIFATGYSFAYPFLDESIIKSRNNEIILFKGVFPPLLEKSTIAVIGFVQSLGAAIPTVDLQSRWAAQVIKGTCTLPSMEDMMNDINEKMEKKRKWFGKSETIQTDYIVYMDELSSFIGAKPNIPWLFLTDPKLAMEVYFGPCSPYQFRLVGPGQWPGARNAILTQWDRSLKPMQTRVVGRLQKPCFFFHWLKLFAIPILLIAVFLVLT

Cytochrome P450 2E1 [7] = molecular target: T1, Cytochrome P450 2E1; experiment: Drug metabolism in human liver microsomes assessed as chlorzoxazone-mediated reduction of CYP2E1-mediated nicotinamide N-oxide formation at 2 mM by HPLC analysis relative to control; details: 2000 µM
Method in brief: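 Human liver microsomes (1 mg/ml, 1mM NADPH, pH 7.4) were incubated with 2 mM NAM plus 100 μM chlorzoxazone (final 1% acetonitrile) for 30 min at 37°C. Methanol quench, then HILIC HPLC, UV 254 nm. Compared against solvent control; triplicates, t-test.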

Cytochrome P450 2B6 = molecular target: T4, Cytochrome P450 2B6 (Homo sapiens, UniProt P20813); experiment: Drug metabolism in human liver microsomes assessed as CYP2B6-mediated nicotinamide N-oxide formation by HPLC analysis
T4 sequence (P20813 whole entry): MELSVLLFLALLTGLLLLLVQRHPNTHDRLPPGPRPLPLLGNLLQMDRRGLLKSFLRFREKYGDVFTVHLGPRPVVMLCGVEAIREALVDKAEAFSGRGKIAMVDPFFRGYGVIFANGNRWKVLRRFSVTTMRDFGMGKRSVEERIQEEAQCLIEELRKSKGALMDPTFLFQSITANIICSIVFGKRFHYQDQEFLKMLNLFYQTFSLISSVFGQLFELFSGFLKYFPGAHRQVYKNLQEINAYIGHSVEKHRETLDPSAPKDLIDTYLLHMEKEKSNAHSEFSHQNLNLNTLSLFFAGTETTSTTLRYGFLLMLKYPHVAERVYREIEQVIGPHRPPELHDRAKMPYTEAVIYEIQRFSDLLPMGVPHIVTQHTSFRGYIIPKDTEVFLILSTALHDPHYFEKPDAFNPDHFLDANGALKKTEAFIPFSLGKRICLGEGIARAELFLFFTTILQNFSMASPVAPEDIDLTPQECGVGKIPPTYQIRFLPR

T1 sequence (P05181 whole entry): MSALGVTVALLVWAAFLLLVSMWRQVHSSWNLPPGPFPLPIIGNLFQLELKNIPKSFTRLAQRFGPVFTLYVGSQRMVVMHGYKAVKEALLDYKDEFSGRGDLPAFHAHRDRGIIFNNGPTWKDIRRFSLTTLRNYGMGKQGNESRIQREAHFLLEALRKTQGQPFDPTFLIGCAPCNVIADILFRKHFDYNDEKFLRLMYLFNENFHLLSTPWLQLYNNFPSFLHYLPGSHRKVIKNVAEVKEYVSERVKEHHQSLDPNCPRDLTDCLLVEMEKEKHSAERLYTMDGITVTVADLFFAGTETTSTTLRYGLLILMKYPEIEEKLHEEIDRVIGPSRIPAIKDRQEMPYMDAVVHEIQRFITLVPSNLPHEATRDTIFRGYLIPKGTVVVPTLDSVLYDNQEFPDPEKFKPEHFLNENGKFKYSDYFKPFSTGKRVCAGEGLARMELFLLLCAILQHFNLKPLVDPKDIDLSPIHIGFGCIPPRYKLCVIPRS

Drug metabolism (Cytochrome P450 2E1 [1]): metabolite_detected | Drug metabolism (Cytochrome P450 2E1 [2]): Dose-dependent effect | Activity (Cytochrome P450 2E1 [3]): < 8% | fold change (FC) (Cytochrome P450 2E1 [4]): 8 | Drug metabolism (Cytochrome P450 2A6): metabolite_not_detected | Drug metabolism (Cytochrome P450 2E1 [5]): metabolite_detected | Drug metabolism [6]: metabolite_not_detected | fold change (FC) (Cytochrome P450 2E1 [7]): > 5 | Drug metabolism (Cytochrome P450 2B6): metabolite_not_detected
SMILES: NC(=O)c1cccnc1 [NIACINAMIDE]
